This is an account of results in article PMC6619501 (Nature microbiology, 2018).

The test system of assay [1] is IκBα phosphorylation. The assay can be described thus: Immunoblot analysis of p-IκBα in A.f-infected BMDMs. It is filed as cell-based, mouse. Particulars: unprimed WT BMDMs incubated with NF-κB inhibitor during fungal infection. The gist of the method:
(§1)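 Bone-marrow-derived macrophages from C57BL/6-background mice, 3×10^6 cells in DMEM with 10% FBS and 1% penicillin–streptomycin, left unprimed and given the NF-κB inhibitor class test compound. They were then infected with A. fumigatus A1160 conidia (malt-agar slants, 1 week) at MOI 20. Cells were lysed in 1× RIPA, and 15 μg protein was separated by SDS-PAGE, transferred to PVDF and probed for p-IκBα, total IκBα and IRF1 with HRP detection. Representative of ≥3 independent experiments.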
In general terms: Immunoblotting shows a protein as a band on a membrane.

In assay [2] the test system is IRF1. The assay can be described thus: Immunoblot analysis of IRF1 in A.f-infected BMDMs. It is filed as cell-based, mouse. Particulars: unprimed WT BMDMs incubated with NF-κB inhibitor during fungal infection. The gist of the method:
as §1

As for `Cc1ccc(S(=O)(=O)/C=C/C#N)cc1` [Bay 11-7082], the “phosphorylation of IκBα” value in assay [1] is listed as “reduced”. In assay [2], the IRF1 induction entry is listed as “reduced”.
